ChEMBL document CHEMBL4513216, “Probing the Open Global Health Chemical Diversity Library for Multistage-Active Starting Points for Next-Generation Antimalarials” (ACS Infect Dis, 2020)

Test: Toxicity liver stage against HepG2, at 10uM
Format: cell-based
Set-up: test concentration 10 uM, cell line HepG2-A16-CD81EGFP
Details: human, HepG2-A16-CD81EGFP cells; read-out: INHIBITION
How it was run: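 Uninfected HepG2-A16-CD81EGFP cells, 3 × 10^3 per well, 1536-well, plated on prespotted compound at 10 μM final, parasite-free screening media added to match infected plates; puromycin 10 μM positive, DMSO 0.5% negative; run in parallel with 48 h PbLuc assay at 37 °C, 5% CO2; viability by CellTiter-Glo luminescence, normalized to controls.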

Compound	cytotoxicity at 10 µM
Cc1cccc(-c2noc([C@@H]3C[C@@H](O)CN3Cc3ccc(CO)o3)n2)c1	7.38%
CNC(=O)C(C)(C)N1CCC[C@H]1C(=O)NCCN1CCOCC1	3.29%
CC(C)(C)c1cc(C[C@H]2CNCC[C@H]2CC(=O)N2CCCCC2)no1	-1.91%
CC(C)(C)OC(=O)Cn1cccc(S(=O)(=O)N2CCCCCC2)c1=O	-2.28%
CCSc1ccccc1C(=O)NCC1CCN(Cc2ccsc2)CC1	-8.44%
Cc1nccn1-c1ccc(=O)n(CCNC(=O)Cc2ccccc2)n1	-4.17%
O=C(Cc1ccsc1)NCCc1ccoc1	5.5%
CC(=O)N1CCCC2(CCN(Cc3ccc(Cl)c(F)c3)C2)C1 (centres undefined)	9.58%
Cn1cnc(S(=O)(=O)N2CCO[C@H]3[C@H](OCC4CC4)CC[C@@H]32)c1	8.31%
Cc1cc(C(=O)N2CCc3c(CN(C)C)nn(C)c3C2)[nH]n1	-3.25%
O=C(c1ccnnc1)N1CCO[C@H]2[C@H](Oc3cccnc3)CC[C@@H]21	8.39%
O=C(CC1CC1)N1Cc2nccn2CC(COc2cccnc2)C1 (centres undefined)	5.09%
O=C(O)c1nnn(Cc2cccc(C(F)(F)F)c2)c1-c1ccncc1	1.93%
O=c1[nH]c2nc(NC3CC3)ncc2c(=O)n1-c1ccc(F)cc1	-4.06%
CC(C)NC(=O)[C@H]1CN(Cc2ccccc2)C[C@@H]1C(=O)c1ccccc1	7.84%
Cc1noc(C)c1-c1cccc(C2CN(S(=O)(=O)N(C)C)CCO2)n1 (centres undefined)	11.4%
Cc1ncccc1C(=O)N1CCC2(CCc3ccccc3C(=O)N2)C1 (centres undefined)	4.28%
CCCn1nc(C)c(CN(CCN(C)C)Cc2ccccn2)c1C	-0.641%
CN([C@@H]1CCC[C@@H](n2ccnc2)[C@@H]1O)S(=O)(=O)c1cn(C)cn1	0.57%
CN1CCC(c2cncc(Cl)n2)CC1	0.752%
CCCc1cc(C(=O)N[C@@H]2CCC[C@@H](N3CCCC3)[C@@H]2O)no1	-2.48%
Cc1cnc(-c2nc(O)c3c(n2)CN(C(=O)C2CCOC2)CC3)cn1 (centres undefined)	-6.76%

Compound	cytotoxicity at 10 µM
CC(=O)N1CCCC1c1cccc(Cc2ccc(F)cc2)n1 (centres undefined)	-1.98%
Cc1ncc(CNC(=O)CCc2cccc(F)c2)c(C2CCCN2C)n1 (centres undefined)	-6.82%
Cc1ccc(C(C)NC(=O)N2CCN(C(=O)CC(F)(F)F)CC2)o1 (centres undefined)	43.3%
Cc1ccc(C)c(-n2nnnc2SCN2CCCCC2=O)c1	-47.3%
Cc1ccc(O)c(CNc2cccc(CN3CCN(C)CC3)c2)n1	-2%
CN(Cc1cc(Cl)c2c(c1)OCO2)Cc1cscn1	-2.76%
CCOCCOC(C)C(=O)Nc1ccc2ccn(CC(=O)NC)c2c1 (centres undefined)	2.3%
CCc1ccccc1CNC(=O)NCc1cnn(C)c1	2.14%
Cc1cc(C(=O)NCC2SCCc3ccccc32)no1 (centres undefined)	3.41%
COC(=O)NCC(=O)N(C)Cc1csc(C)n1	2.33%
CC(C)OCCC(=O)NCC(c1c(F)cccc1F)N(C)C (centres undefined)	-1.19%
CC1CCN(Cc2ccccc2CNC(=O)C2CNC(=O)N2)CC1 (centres undefined)	2.16%
CC1(C)CN(C(CNS(C)(=O)=O)c2ccc(Cl)cc2)CCO1 (centres undefined)	9.12%
COc1ccc(Br)c(NC(=O)NCc2ncnn2C)c1	5.41%
CN(C)C1CCCN(C(=O)NCCc2cc(F)ccc2F)C1 (centres undefined)	-1.05%
Cc1ccc(NC(=O)NC(C)(C)c2noc(C)n2)cc1	12.6%
Cc1cnn(CC2CCCCN2C(=O)Cn2nc(C)c(Cl)c2C)c1 (centres undefined)	-6.24%
CCn1ccnc1CN1CCN(CCc2ccccn2)CC1C (centres undefined)	-8.74%
CN(C)c1ccnc(N2CCC(NCCOc3ccccc3)CC2)n1	-4.99%
O=C(Nc1ccccc1OC1CCOC1)c1cc[nH]n1 (centres undefined)	-1.57%
COCCN(C(=O)c1c[nH]c2ncccc12)C1CCCC1	-3.08%
Cc1nc(C2(NC(=O)NCc3cc(C#N)ccc3F)CCCC2)no1	-4.2%

Compound	cytotoxicity at 10 µM
COc1ccccc1-c1noc(CNc2ccc(F)cc2OCCO)n1	-37.7%
CCC(C)Oc1cc(C(=O)Nc2nc(C)ns2)ccn1 (centres undefined)	-1.02%
CC(C)(O)CN1CCN(C(=O)C2CSc3ccccc3O2)CC1 (centres undefined)	2.16%
CC(C)c1ccc(-n2cc(O)c(C(=O)O)n2)cc1	-42.4%
NC(=O)N1CCCN(C2CCCCc3ccccc32)CC1 (centres undefined)	-43.9%
Cc1cc(C(=O)N2CCn3cc(CN4CCCC4)nc3C2)no1	-79.3%
N#Cc1cccc(N2CC3(CCN(C(=O)C4CC=CC4)C3)CC2=O)c1 (centres undefined)	1.77%
Fc1cccc(-c2n[nH]cc2-c2nc(CN3CCOCC3)no2)c1	-7.58%
COCCN1CCC(C(=O)N(C)Cc2cccc(Cl)c2)C1 (centres undefined)	-28.6%
COCCN1CCN(c2nc(C3CCCC3)nc3c2cnn3C)CC1	-1.91%
CCC(c1nc(CC(C)C)nn1-c1ccccn1)n1cccn1 (centres undefined)	-8.74%
CCc1ncc(C(=O)N2CC(N3CCCCC3)C2)cn1	-4.68%
Cc1noc(C)c1CCCNC(=O)C1CCN(C(=O)C2CCC2)CC1	3.72%
CC1(Cc2cccnc2)NCCc2[nH]cnc21 (centres undefined)	12.1%
Cc1ccnc(NCCNC(=O)Cc2c(C)[nH]c3c(C)ccc(C)c23)c1	-1.89%
O=c1c(C(F)(F)F)cccn1Cc1nnc(-c2cccnc2)o1	-2.93%
CCC[C@@H]1CN(Cc2c[nH]nc2-c2ccc(OC)cc2)C[C@H]1NC(C)=O	-0.566%
COCCN1CC(c2nc(CSC)no2)CCC1=O (centres undefined)	-7.74%
CSCC[C@@H](CO)n1ccnc1-c1ccncc1	7.21%
Cc1[nH]nc(CCC(=O)N2CCOC(CCc3ccccc3)C2)c1C (centres undefined)	-10.8%
O=C(Nc1ccccc1OCCc1ccccn1)NC1CCOCC1	2.43%
COCC1CCN(S(=O)(=O)NCC2COc3ccccc3C2)CC1 (centres undefined)	7.64%

Compound	cytotoxicity at 10 µM
Cc1ccc(C)c(OCCNC(=O)[C@@H]2CCCCN2)c1	0.997%
NC(=O)c1noc(Cn2ccc3ccccc3c2=O)n1	1.39%
CC(C)CN1CCCn2nc(CNC(=O)NC(C)(C)C)cc2C1	-4.54%
Cc1cccc(OCC2CCCN(C(=O)Cn3ccccc3=O)C2)c1 (centres undefined)	-0.503%
COc1nc2c(cc1C(=O)N1C[C@@H](N)C[C@H]1C(=O)NC(C)C)CCC2	3.52%
O=C(Cn1c(=O)oc2ccccc21)N1Cc2cnn(CCO)c2C1	0.154%
O=C(C1CCCO1)N1CCC(n2cc(-c3ccsc3)nn2)CC1 (centres undefined)	-4.18%
CCCC(=O)N(C)C(c1cccc(F)c1)c1ccccn1 (centres undefined)	-2.51%
O=C(c1cc(Cl)cc2cccnc12)N1CCN(CCO)CC1	-2.07%
CCc1nnc(NC(=O)Cc2c(C)nc(C)[nH]c2=O)s1	-14.4%
Cc1nc2c(c(C)c1CC(=O)NCc1ccco1)c(=O)[nH]n2C	-42.5%
CCc1nc(C2CCCN(C(=O)NC(C)C)C2)no1 (centres undefined)	-14%
CN(CC1(O)CCCCC1)C1CCCN(Cc2noc(C3CC3)n2)C1 (centres undefined)	-17.3%
CCc1nc(C2CCCN2C(=O)CCc2ccc3c(c2)OCO3)no1 (centres undefined)	-4.62%
Cc1cccc(-c2nc(CN3CCCCC3Cn3cncn3)no2)c1 (centres undefined)	-3.2%
Cc1noc(CCCC(=O)NC(C)c2ccccn2)n1 (centres undefined)	-10.9%
CCc1ccc(C(=O)N2CCN(CCS(C)(=O)=O)CC2)o1	-8.03%
CC(CNCc1ccc(F)cc1)Oc1ccccn1 (centres undefined)	6.97%
c1nc(CN2CCCC(Cc3ccc(NC4CCCC4)nn3)C2)c[nH]1 (centres undefined)	3.6%
CC(C)NC(=O)CC1COC2(CCN(Cc3cccnc3)CC2)C1 (centres undefined)	0.405%
Cc1ccc(CN2CC[C@H]3[C@H]2CCN3S(=O)(=O)C2CC2)s1	7.74%
O=C(NC1CC1)[C@@H]1CN(Cc2ccc3c(c2)OCO3)C[C@H]2OCC[C@H]21	-1.79%

Compound	cytotoxicity at 10 µM
CN(C)CCN1CCC2(CCN(C(=O)c3ccncc3)CC2)C1=O	0.0515%
O=C(NCc1ccco1)[C@H]1C[C@@H]2CCN(c3nncs3)C[C@H]2O1	1.84%
Cc1noc(C)c1CN1C[C@H](C)[C@]2(CCN(Cc3cccnc3)C2=O)C1	4.59%
Cc1nc(Cn2c3c(ccc2=O)CC(NC(C)C)CC3)cs1 (centres undefined)	6.39%
Cc1cc(N(C)C)nc(C2CCCNC2)n1 (centres undefined)	-3.55%
CCC1=N[C@@]2(CC[C@@H]3CN(Cc4ccccc4F)C[C@@H]32)C(=O)N1CC	-12.4%
c1cnc(N2CC3(CCN(Cc4cccnc4)C3)C2)nc1	-4.87%
CO[C@@H]1CCN(S(=O)(=O)N(C)C)[C@@H]2CN(Cc3ccncc3)C[C@@H]21	15.1%
CCn1ncc2c1C(COCC1CC1)N(Cc1ccccn1)CC2 (centres undefined)	10.9%
CN1CCO[C@@H]2CN(S(=O)(=O)c3cccnc3)C[C@@H]2C1	6.17%
CCn1ncc2c1C(COCC1CC1)N(Cc1nccs1)CC2 (centres undefined)	10.6%
COCCn1cc2c(n1)C(CNCc1ccc(F)cc1)OCC2 (centres undefined)	-9.47%
CN(C)CC1CN(C(=O)NCc2ccccc2)Cc2nccn2C1 (centres undefined)	-3.91%
CC(C)NC(=O)CC1COC2(CCN(Cc3ccsc3)CC2)C1 (centres undefined)	-1.6%
Cc1nc(CN2C[C@@H]3CN(C(=O)c4ccnnc4)C[C@@H]3C2=O)cs1	-7.41%
Cc1ccc(CN2CC[C@H]3NC(=O)CC[C@@H]32)o1	-5.28%
Cc1noc(C)c1CN1C[C@@H]2COC[C@H](C(=O)N3CCOCC3)[C@@H]2C1	-70%
CN(C)Cc1nc2c(o1)CN(C(=O)NCc1cccc(F)c1)C2	5.32%
O=C(NCC1CC1)[C@H]1C[C@H]2CN(C(=O)NCc3ccccc3)C[C@@H]1O2	4.97%
CC=C(C)C(=O)NS(=O)(=O)c1ccc(C(F)(F)F)cn1	3.95%
CC(C)NC(=O)CC1[C@H]2CN(C(=O)Cc3ccccn3)C[C@@H]12 (some centres undefined)	12%
